We go through 48 sequences from the EternaBench riboswitch data.

The test system of this data set is MS2 coat protein. The data set is described as follows: apparent Kd, MS2 coat protein; higher = weaker binding; RNA-MaP array; FMN 200 µM where present. In short, it runs like this:
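Stalled E. coli RNA polymerase produced the designs on Illumina sequencing-chip clusters. SNAP-549-labelled MS2 coat protein was added from 0.7 or 1.5 nM, doubling to 3 µM, without and then with constant ligand, in 100 mM Tris-HCl pH 7.5, 80 mM KCl, 4 mM MgCl2, BSA, DTT, yeast tRNA and Tween-20. The apparent Kd is the median of filtered per-cluster fits of green signal normalised to red-channel RNA signal and control-cluster median Fmax.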

Setting [1] is: designed as: OFF switch for flavin mononucleotide, no ligand.
Where [2] appears, read: ligand present: flavin mononucleotide, designed as: OFF switch for flavin mononucleotide.
[3] abbreviates: designed as: ON switch for flavin mononucleotide, no ligand.
Setting [4] is: ligand present: flavin mononucleotide, designed as: ON switch for flavin mononucleotide.

A word on the apparent Kd: it is a dissociation constant that holds for the conditions of the assay. Consider “CUUUUGUGAGGAUAUUAGUAGUAAUUAAAUAAAAUUACUACUGAGAAGGCACAUGAGGAUCACCCAUGUUCCUC”, for which the “apparent Kd” value under setting [1] was 33.9 nM and the “apparent Kd” value under setting [2] came out at 158 nM.
For “AUUAUAUAGGAAGGAUAUAGAAUAUUAUUUUAACAUGAGGAUCACCCAUGUAACCUUAUGUGUAGCUAGAAGGUCCAUUUGUUA”, the “apparent Kd” value under setting [2] is 315 nM.
For “AAAAAACAUGAGGAUCACCCAUGUGAGGAUAUCAGUAUUCAGUCCUCGGAUUGAGUACUGAGAAGGCACAUAAA”, the “apparent Kd” value was 51.5 nM under setting [1] and 94.2 nM under setting [2].
As for “CCUGUUUGAUUCCUCUUAUACAUGAGGAUCACCCAUGUUAUCGAGGAUAUGCAUUAGAGUGUUUAGCAGAAGGCGAUGUAAUUG”, the “apparent Kd” value under setting [1] is 6.12 nM and the “apparent Kd” value under setting [2] is 17.5 nM.
On to “AUUUCGUCAGGAUAUCCUAGUAAUUGUUUCAUAUUUACGAAGGAGAAGGGACAUGAGGAUCACCCAUGUUGGUC”, for which the “apparent Kd” value is 58.7 nM under setting [1] and 130 nM under setting [2].
Turning to “CCCAGUGCAUCAGGAUAUCCUCACAUGAGGAUCACCCAUGUAAUGAGCCGAGGAGAAGGGAUGUGAACUCCAGUUACCGAUCGU”, the “apparent Kd” value under setting [3] amounted to 267 nM and the “apparent Kd” value under setting [4] came out at 42.2 nM.
“GUCUCAGUUGGCUUCAAGGGCGGUCAGGAUAUGCUAACGUACAUGAGGAUCACCCAUGUCCAAGUGCAGAAGGGACAUACGCCA”: the “apparent Kd” value under setting [3] came to 62.6 nM and the “apparent Kd” value under setting [4] was determined as 7.85 nM.
“UGAGCCUCGUGAGGAUAUACAUGAGGAUCACCCAUGUAAUAAAGUGAACGGAGGAAGCUCCGAAUGUAGAAGGCACGAGGCUCA”: the “apparent Kd” value is, setting by setting: under setting [1], 60.1 nM; under setting [2], 372 nM.
In the case of “AGGUCAACCACAGGAUAUGGCUAGCAUAGCUAGCCAGAAGGGUGGUCGUAUCCAUGUAAAUACAUGAGGAUCACCCAUGUAUCC”, the “apparent Kd” value under setting [3] was 283 nM and the “apparent Kd” value under setting [4] turned out to be 79.1 nM.
With “AUCAGCUCGUCAGGAUAUAGGUCACUGCGUCAGCAGUGUGGUAAGAUCACAUGAGGAUCACCCAUGUAGAAGGGACGAGCUGAU”, the “apparent Kd” value by setting is: under setting [1], 17.3 nM; under setting [2], 59.5 nM.
Turning to “AGCGGGUGGGUAGGAUAUGGCUAUGUCUCAUUGCUAGAAGGACCAGCUGCUACAUGAGGAUCACCCAUGUCGUAGUGCACCCAG”, the “apparent Kd” value by setting is: under setting [3], 195 nM; under setting [4], 12.7 nM.
With “AGGCGAGUAGGAUAUGCAUAUUUACAGGAAAGCUGGAUGGUACAUGAGGAUCACCCAUGUAGAAGGGCUCUGAA”, the “apparent Kd” value is 18.7 nM under setting [1] and 20.7 nM under setting [2].
“GUCAGCUCGUGAGGAUAUACAACUCUGCUUCGGCAGUGUAUUAAGAUCACAUGAGGAUCACCCAUGUAGAAGGCACGAGCUGAU”: the “apparent Kd” value is 11.5 nM under setting [1] and 178 nM under setting [2].
Turning to “GGUUAUUGCAAGGAUAUGCUAUUAUUUUAUUUUGCAGAAGGUGCAACAUGAGGAUCACCCAUGUUGGAGGGUUU”, the “apparent Kd” value by setting is: under setting [1], 21.5 nM; under setting [2], 41.1 nM.
For “AUAAGUUCGUCAGGAUAUACAUGAGACAGUAAUGUUUCAGGUAUGAUCACAUGAGGAUCACCCAUGUAGAAGGGACGAGCUUAU”, the “apparent Kd” value runs as follows: under setting [1], 6.48 nM; under setting [2], 20.6 nM.
Turning to “GCGAUUAAGUAGAAGGUACGAUAUAAAUCAAUGUAAGGAUAUACUGACAUGAGGAUCACCCAUGUUUAAUUUGUUUACUGUCGC”, the “apparent Kd” value amounted to 7.42 nM under setting [3] and 5.99 nM under setting [4].
Consider “CCAUGCAGUGUGAGGAUAUGCUGGUCCUUGGAUCAGCAGAAGGCACAUGAGGAUCACCCAUGUGAAUAGCGUGG”, for which the “apparent Kd” value came out at 44.6 nM under setting [1] and 356 nM under setting [2].
With “CUGUAUCGGUCAGGAUAUGUGCGUAAACUGUGAACAGAAGGGACCGUACAUGAGGAUCACCCAUGUCCGGGACUCCUUAUGCCU”, the “apparent Kd” value amounted to 18.1 nM under setting [1] and 22.2 nM under setting [2].
Turning to “UGGUACUAGUGAGGAUAUGGGAAGAUACAUGAGGAUCACCCAUGUUUAAGAAUGCCGAGAGGCAACUAGAAGGCCCUAGUACCU”, the “apparent Kd” value was found to be 388 nM under setting [3] and 35.8 nM under setting [4].
In the case of “GAGUAGAUCCGAGGAUAUACAAUCCGGAAACGGUACAUGAGGAUCACCCAUGUAGAAGGCGGAUCUACAGGUACUAAAGUACCA”, the “apparent Kd” value stood at 6.24 nM under setting [1] and 8.12 nM under setting [2].
As for “UAUUCAUACGAAGGAUAUGGUUACAUGAGGAUCACCCAUGUAUGUAUAUUGAUCUAGUUAUUUAACCAGAAGGUCGGGUGUAAA”, the “apparent Kd” value was found to be 57.3 nM under setting [1] and 91.3 nM under setting [2].
With “UGAUAGGACAGAGGAUAUGCGUGCUGGUGAUACUAGCAAAGUAUCGUGACAUGAGGAUCACCCAUGUAGAAGGCUGUCCUAUCU”, the “apparent Kd” value under setting [1] came to 28 nM and the “apparent Kd” value under setting [2] is 68.4 nM.
As for “CGAGUGUGAGGAUAUCCAGCCGGUGGGAUUACGUCGACGCUGGAGAAGGCACAUGAGGAUCACCCAUGUGGACA”, the “apparent Kd” value runs as follows: under setting [1], 111 nM; under setting [2], 234 nM.
In the case of “UAUAUAUAGUAAGGAUAUGUAUUAAUAUUAUAAACAGAAGGUACUGACAUGAGGAUCACCCAUGUUUUAGUGUGGGCAUGUAGA”, the “apparent Kd” value is, setting by setting: under setting [1], 87.6 nM; under setting [2], 128 nM.
Regarding “CGAUAUACGAUGGACGGAAACGUACAUGAGGAUCACCCAUGUAGAAGGCGAUCCGCAACGCGGAUUGAGGAUAUAUACCACACA”, the “apparent Kd” value came out at 23.8 nM under setting [1] and 23.3 nM under setting [2].
For “AAGGAGUGAGGAUAUGCUGCUCGUCACUUGCGUGAUGAGUAGCAGAAGGCACAUGAGGAUCACCCAUGUAAAAA”, the “apparent Kd” value runs as follows: under setting [1], 41.5 nM; under setting [2], 49.7 nM.
Take “UGACUGAAGCAAGGAUAUUGAAAAGUUAACGUACAAGAAGGUGCUGUUUAUGUCUCUUUACAUGAGGAUCACCCAUGUUUUUAU”: the “apparent Kd” value worked out at 36.7 nM under setting [3] and 23.2 nM under setting [4].
For the sequence “UCUCGUGUUCAGAAGGGCAAUCAACGAACAUGAGGAUCACCCAUGUUCUGCAGGAUAUGAACGGGUGGGAGCCCUGCGAAGGGC”, the “apparent Kd” value runs as follows: under setting [3], 104 nM; under setting [4], 15 nM.
Consider “GGUGCAUAUGAGAAGGUGAUCAUGAAACAUGAUCGAGGAUAUCAUGUAAACAUGAGGAUCACCCAUGUAUGGGAAUAUUGCACC”, for which the “apparent Kd” value runs as follows: under setting [3], 46.2 nM; under setting [4], 117 nM.
Regarding “GGGCCCGGAGGAUAUACAUGAGGAUCACCCAUGUAGGGUUUGGGUAUUCCCGGGCCCUGUAGAAGGCCGGGCCC”, the “apparent Kd” value under setting [1] came out at 17.1 nM and the “apparent Kd” value under setting [2] amounted to 22.5 nM.
For the sequence “GCAGCAAUUUAAAACAUGAGGAUCACCCAUGUCGAGUGUUAUGAGGAUAUGCAUCGGAUGAAGAUGCAGAAGGCAUUGUGCUGC”, the “apparent Kd” value is 6.32 nM under setting [3] and 6.72 nM under setting [4].
On to “UAGAUCAAUACAGGAUAUGGUGACGCACAUGAGGAUCACCCAUGUCCGCAGCGUGCUCAGCACGCCCAGAAGGGUAUUGAUUCG”, for which the “apparent Kd” value by setting is: under setting [3], 786 nM; under setting [4], 80.1 nM.
Turning to “CAGCCCUGAGGAUAUCCCUACUUGUACAUGAGGAUCACCCAUGUUCUCCUCCGGGCUUCGGGAGAAGGCAGGUCUC”, the “apparent Kd” value was found to be 15.9 nM under setting [1] and 15.5 nM under setting [2].
On to “GUAGCUAUCGGAGGAUAUUCAUAUCGGAAACGGACAUGAGGAUCACCCAUGUGGCGAAAGCCUUGGGAGAAGGCCGAUAGCUAC”, for which the “apparent Kd” value came out at 144 nM under setting [3] and 9.42 nM under setting [4].
With “CUCAAGUGAGGAUAUCAGUAGUAAAAAAAUAAAAUUACUACUGAGAAGGCACAUGAGGAUCACCCAUGUGACUU”, the “apparent Kd” value by setting is: under setting [1], 26.5 nM; under setting [2], 23.5 nM.
Regarding “UAUGAAUAGCAAGGAUAUUGAUAACAUGAGGAUCACCCAUGUAAUUGAUCGAGUUAGAUCAGUUACAAGAAGGUGCAAUUGAUU”, the “apparent Kd” value reads like this: under setting [3], 53 nM; under setting [4], 557 nM.
As for “GUGACGAUGUAAGGAUAUGCUGAGGAAUACUCAGCAGAAGGUACAUGAGGAUCACCCAUGUAAAUAAUAAUAAAUAAACGUCAC”, the “apparent Kd” value under setting [1] was found to be 15.2 nM and the “apparent Kd” value under setting [2] came to 24.1 nM.
In the case of “AGAUCCUGAGUCAGGAUAUAGAGGCGGUAGCCUGGCUAGAAGGGACAUGAGGAUCACCCAUGUGGGUUCUUGCC”, the “apparent Kd” value reads like this: under setting [1], 12.5 nM; under setting [2], 17.4 nM.
In the case of “ACAUGAGGAUCACCCAUGUAUACAUAGGAUAUUGGUGAUCAGGGAUGUUUUACAGGAUAUGUCUGCGAGAAGGAUGCAAGUACU”, the “apparent Kd” value by setting is: under setting [3], 178 nM; under setting [4], 94.7 nM.
With “AAGUUAUUAGGAUAUACUUGUGCGAACCAAACGUUGAUAUUACAUGAGGAUCACCCAUGUAGAAGGAAUAAAAA”, the “apparent Kd” value under setting [1] was found to be 35.7 nM and the “apparent Kd” value under setting [2] is 25.1 nM.
Turning to “UGUAGUUCAGGAUAUGAUGUUUAAUACAUGAGGAUCACCCAUGUAGAUCCUGAAUUAACAUCAGAAGGGAAUAUUU”, the “apparent Kd” value under setting [1] is 20.7 nM and the “apparent Kd” value under setting [2] came to 45.2 nM.
As for “GCCAUCGCAUGAGGAUAUGCUCCCGUUUCGGGAGCAGAAGGCAUGUCAUAAGACAUGAGGAUCACCCAUGUGGUAAAGAUGGCA”, the “apparent Kd” value runs as follows: under setting [3], 237 nM; under setting [4], 10.3 nM.
On to “GCGGUACAUGAGGAUCACCCAUGUCAGGAUAUCCGCUGUUUGUCGAUUGGCGGGCGGUGGAGAAGGGACCUCGC”, for which the “apparent Kd” value reads like this: under setting [1], 80.4 nM; under setting [2], 81.6 nM.
On to “CGCUGUCUCGCAGGAUAUGCAUUGGAUUACAAUGCAGAAGGGCGAUUACAUGAGGAUCACCCAUGUGUUGACAGUGAAGAAGAG”, for which the “apparent Kd” value under setting [3] worked out at 114 nM and the “apparent Kd” value under setting [4] was found to be 21.6 nM.
Turning to “AUUAUUUAAGUCAGGAUAUCGUAUUUAUUUAAAUACGAGAAGGGACAUGAGGAUCACCCAUGUAAUAAAUUUUU”, the “apparent Kd” value is, setting by setting: under setting [1], 16.9 nM; under setting [2], 22.9 nM.
Taken in the same sequence, the figures for “UUGUAGUACGUAGGAUAUCAUUGAGGGUCACCCUGAGAAGGACGUGAGGACAUGAGGAUCACCCAUGUGGAUCACCCAUGUCAU” were 282 nM and 549 nM.
On to “UUUAUAUAGUAAGGAUAUGUAUUAUUUUUUUCAACAGAAGGUACUGACAUGAGGAUCACCCAUGUUUUAGUGUGGGCAUGUAGU”, for which the “apparent Kd” value turned out to be 384 nM under setting [1] and 450 nM under setting [2].
Take “UAAUAAUAAUAAUAGCAGAUUACAUGAGGAUCACCCAUGUAUAAGGAUAUCGUCAGGAAUACUGACGAGAAGGUAUACAACUGC”: the “apparent Kd” value runs as follows: under setting [1], 18.9 nM; under setting [2], 25.7 nM.
